This is an account of results in ChEMBL document CHEMBL3808274, “Discovery and characterization of a novel series of N-phenylsulfonyl-1H-pyrrole picolinamides as positive allosteric modulators of the metabotropic glutamate receptor 4 (mGlu4)” (Bioorg Med Chem Lett, 2016).

Usually EC50 stands for the concentration that produces a half-maximal response. A word on the half-life: it is how long it takes for the measured level to halve. Read a low half-life as rapid decline. One may read the clearance as the rate of elimination divided by the concentration. Lower therefore signals inefficient removal. Usually MRT stands for the average time that molecules of a dose stay in the body. Usually AUC stands for concentration integrated over time. The low end stands for low exposure, the high end for high exposure.

Structures are written as SMILES.

For data set [1], the target named is T1, Metabotropic glutamate receptor 4 (Homo sapiens, UniProt Q14833). Description: Positive allosteric modulation of human mGlu4 receptor assessed as increase in glutamate-induced calcium mobilization. Type of data set: functional. The gist of the method: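 Calcium mobilization assay in cells expressing human mGlu4; potentiation of the glutamate response measured; EC50 values are the average of n = 3.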
For orientation: A change in cytosolic calcium serves as a functional read-out for many receptors and channels.

Data set [2] deals with T1, Metabotropic glutamate receptor 4. Description: Positive allosteric modulation of human mGlu4 receptor assessed as increase in glutamate-induced calcium mobilization at 30 uM relative to PHCCC. Type of data set: functional. The gist of the method: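 Calcium mobilization assay at human mGlu4; response amplitude with 30 µM test compound normalized to the standard PHCCC and expressed as %GluMax.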

In data set [3] the test system is Plasma. Description: Fraction unbound in rat plasma by equilibrium dialysis method. Type of data set: ADME, cell-free. An outline of the steps:
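Protein binding in rat plasma measured by equilibrium dialysis; fraction unbound (Fu) reported.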
In general terms: In equilibrium dialysis free small molecules cross a membrane that holds back macromolecules.

The nature of data set [4]: Half life in rat at 1 mg/kg, iv. Format: ADME, organism-based. The following applies: in vivo. The gist of the method: (§1)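 Rat IV dosing at 1 mg/kg; plasma PK parameters (clearance, half-life, MRT, Vss, AUC) derived from plasma concentration-time profile.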
Data set [5] is described as follows: Volume of distribution at steady state in rat at 1 mg/kg, iv. Type of data set: ADME, organism-based. The following applies: in vivo, read-out: Vdss. The gist of the method: as §1
Data set [6] in a line: Plasma clearance in rat at 1 mg/kg, iv. Format: ADME, organism-based. The gist of the method:
as §1

Data set [7] in a line: Mean residence time in rat at 1 mg/kg, iv. Type of data set: ADME, organism-based. The conditions noted are these: in vivo. The gist of the method:
as §1

A short description of data set [8]: AUC in rat at 1 mg/kg, iv. Type of data set: ADME, organism-based. The following applies: in vivo. An outline of the steps: as §1
A short description of data set [9]: Systemic plasma concentration in rat at 10 mg/kg, po incubated for 1 hr. Format: ADME, organism-based. The gist of the method:
(§2)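 Rats dosed orally at 10 mg/kg, either with vehicle or co-dosed with 1-aminobenzotriazole (ABT), a pan-irreversible cytochrome P450 inhibitor. At 1 h post-dose, systemic plasma, hepatic portal vein plasma and brain were sampled. Drug concentrations were measured in each matrix, and brain:plasma ratios were derived from these levels.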

Data set [10] can be described thus: Ratio of drug level in rat brain to plasma at 10 mg/kg, po coadministered with panirreversible P450 inhibitor ABT incubated for 1 hr. Type of data set: ADME, organism-based. The following applies: read-out: BPR. The gist of the method:
as §2

Data set [11] in a line: Drug level in rat brain at 10 mg/kg, po coadministered with panirreversible P450 inhibitor ABT incubated for 1 hr. Format: ADME, organism-based. The following applies: read-out: Drug uptake. An outline of the steps: (§3)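 Rats dosed orally at 10 mg/kg, with vehicle or co-dosed with the pan-irreversible P450 inhibitor 1-aminobenzotriazole (ABT); samples taken at 1 h from systemic plasma, hepatic portal vein plasma and brain. Brain:plasma and systemic:HPV ratios are calculated from these concentrations.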

Data set [12] in a line: Drug level in rat brain at 10 mg/kg, po incubated for 1 hr. Format: ADME, organism-based. The following applies: read-out: Drug uptake. The gist of the method: as §3
The nature of data set [13]: Plasma concentration in rat hepatic portal vein at 10 mg/kg, po coadministered with panirreversible P450 inhibitor ABT incubated for 1 hr. Format: ADME, organism-based. The gist of the method:
as §3

The nature of data set [14]: Plasma concentration in rat hepatic portal vein at 10 mg/kg, po incubated for 1 hr. Format: ADME, organism-based. The gist of the method:
as §3

Data set [15] in a line: Ratio of systemic plasma concentration to hepatic portal vein plasma concentration in rat at 10 mg/kg, po. Format: ADME, organism-based. The following applies: in vivo. An outline of the steps:
as §3

A short description of data set [16]: Ratio of systemic plasma concentration to hepatic portal vein plasma concentration in rat at 10 mg/kg, po coadministered with panirreversible P450 inhibitor ABT. Format: ADME, organism-based. The following applies: in vivo. An outline of the steps: as §3
The nature of data set [17]: Systemic plasma concentration in rat at 10 mg/kg, po coadministered with panirreversible P450 inhibitor ABT incubated for 1 hr. Format: ADME, organism-based. The gist of the method: as §2
A short description of data set [18]: Ratio of drug level in rat brain to plasma at 10 mg/kg, po incubated for 1 hr. Type of data set: ADME, organism-based. The conditions noted are these: read-out: BPR. The gist of the method: as §3

T1 sequence (Q14833 whole entry): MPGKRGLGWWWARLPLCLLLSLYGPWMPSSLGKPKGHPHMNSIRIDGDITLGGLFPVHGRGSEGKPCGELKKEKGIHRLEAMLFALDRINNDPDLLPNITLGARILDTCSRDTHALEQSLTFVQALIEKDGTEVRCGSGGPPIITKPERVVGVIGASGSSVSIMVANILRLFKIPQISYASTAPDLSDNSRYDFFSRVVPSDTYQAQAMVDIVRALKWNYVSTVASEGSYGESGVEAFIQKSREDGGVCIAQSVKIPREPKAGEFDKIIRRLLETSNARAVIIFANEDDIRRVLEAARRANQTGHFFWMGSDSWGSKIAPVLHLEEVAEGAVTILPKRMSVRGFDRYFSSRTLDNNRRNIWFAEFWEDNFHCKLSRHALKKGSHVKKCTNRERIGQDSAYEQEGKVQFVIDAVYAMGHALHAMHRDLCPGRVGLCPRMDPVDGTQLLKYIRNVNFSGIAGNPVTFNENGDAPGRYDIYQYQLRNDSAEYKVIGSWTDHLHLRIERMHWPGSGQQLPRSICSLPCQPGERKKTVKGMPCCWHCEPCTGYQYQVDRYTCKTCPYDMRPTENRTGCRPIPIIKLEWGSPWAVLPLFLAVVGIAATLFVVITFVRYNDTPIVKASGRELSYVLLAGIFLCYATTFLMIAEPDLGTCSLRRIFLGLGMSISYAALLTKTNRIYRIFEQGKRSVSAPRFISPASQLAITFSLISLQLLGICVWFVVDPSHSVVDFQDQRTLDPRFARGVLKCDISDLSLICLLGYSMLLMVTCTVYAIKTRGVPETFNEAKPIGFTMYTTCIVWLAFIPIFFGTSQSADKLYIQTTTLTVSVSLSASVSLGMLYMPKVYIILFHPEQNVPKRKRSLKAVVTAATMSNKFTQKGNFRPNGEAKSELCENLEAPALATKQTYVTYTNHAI

On to `O=C(Nc1ccn(S(=O)(=O)Cc2ccc(C(F)(F)F)cc2)c1)c1ccccn1`, for which the EC50 in data set [1] is 188 nM. Further, the %max in data set [2] is 88.7%.
Turning to `O=C(Nc1ccn(S(=O)(=O)Cc2ccc(F)cc2F)c1)c1ccccn1`, the EC50 in data set [1] worked out at 190 nM. Moreover, the %max in data set [2] came out at 109%.
In the same order, the values of `O=C(Nc1ncc(S(=O)(=O)Cc2ccccc2Cl)s1)c1ccccn1` are 189 nM and 30.6%.
In the same order, the values of `O=C(Nc1ccn(S(=O)(=O)Cc2ccc(F)cc2Cl)c1)c1ccccn1` are 84 nM and 122%.
With `CCc1nc(NC(=O)c2ccccn2)sc1S(=O)(=O)Cc1c(F)cccc1F`, the EC50 in data set [1] turned out to be 150 nM. Besides, in [2], the %max amounted to 109%.
For the compound `Cc1nc(NC(=O)c2ccccn2)sc1S(=O)(=O)Cc1ccccc1Cl`, the EC50 in data set [1] turned out to be 448 nM. Also, the %max in [2] turned out to be 94.8%.
Take `Cc1nc(NC(=O)c2ccccn2)sc1S(=O)(=O)Cc1c(F)cccc1F`: the EC50 in data set [1] is 295 nM. For the same compound, the %max in data set [2] was 99.3%.
For the compound `O=C(Nc1ccn(S(=O)(=O)c2ccc(Cl)cc2)c1)c1ccccn1`, the EC50 in data set [1] was 1240 nM. The compound further showed a Fu in data set [3] of 0.004. In data set [2], the %max is 103%.
`Cc1cccc(CS(=O)(=O)n2ccc(NC(=O)c3ccccn3)c2)c1`: in data set [1], the EC50 worked out at 4180 nM. In data set [2], the %max worked out at 112%.
On to `CCc1nc(NC(=O)c2ccccn2)sc1S(=O)(=O)Cc1ccc(Cl)cc1F`, for which the EC50 in [1] was 217 nM. For the same compound, in [2], the %max is 120%.
Compound `Cc1ccc(S(=O)(=O)n2ccc(NC(=O)c3ccccn3)c2)cc1C` gave a half-life in data set [4] of 4.2 h. The Vd in data set [5] turned out to be 5.5 L/kg. In data set [1], the EC50 is 62 nM. In [6], the clearance amounted to 37.2 mL/min/kg. For the same compound, in [3], the Fu came out at 0.012. The compound further had an MRT in data set [7] of 2.48 h. Also, the %max in data set [2] turned out to be 80.3%. In addition, in data set [8], the AUC was found to be 448 ng·h/mL.
Consider `O=C(Nc1ccn(S(=O)(=O)C(F)c2ccccc2F)c1)c1ccccn1` (stereo not drawn), for which the EC50 in data set [1] worked out at 1020 nM. The %max in [2] came out at 71%.
In the same order, the values of `O=C(Nc1ccn(S(=O)(=O)c2ccc(Cl)cn2)c1)c1ccccn1` are 344 nM and 83%.
In the same order, the values of `O=C(Nc1ccn(S(=O)(=O)Cc2ccccc2Cl)c1)c1ccccn1` are 174 nM and 119%.
Take `Cc1cccc(S(=O)(=O)n2ccc(NC(=O)c3ccccn3)c2)c1`: in [1], the EC50 turned out to be 104 nM. Also, in [3], the Fu is recorded as 0.001. Moreover, the %max in data set [2] was 84.8%.
Taken in the same sequence, the figures for `Cc1ccc(S(=O)(=O)n2ccc(NC(=O)c3ccccn3)c2)cc1` were 122 nM, 0.009 and 88.8%.
Consider `O=C(Nc1ncc(S(=O)(=O)Cc2ccc(Cl)cc2F)s1)c1ccccn1`, for which the EC50 in data set [1] came to 83 nM. Moreover, in [2], the %max came out at 35.1%.
Turning to `CC(c1ccccc1)S(=O)(=O)n1ccc(NC(=O)c2ccccn2)c1` (stereo not drawn), the EC50 in data set [1] came out at 2970 nM. The %max in [2] turned out to be 59.6%.
Regarding `O=C(Nc1ccn(S(=O)(=O)C(F)(F)c2ccccc2F)c1)c1ccccn1`, in data set [1], the EC50 is more than 30000 nM. Also, in data set [2], the %max was found to be 33.5%.
Taken in the same sequence, the figures for `O=C(Nc1ccn(S(=O)(=O)Cc2ccc(Cl)cc2)c1)c1ccccn1` were 398 nM and 140%.
Taken in the same sequence, the figures for `O=C(Nc1ccn(S(=O)(=O)c2ccc(F)cc2)c1)c1ccccn1` were 740 nM and 78.8%.
For the compound `Cc1nc(NC(=O)c2ccccn2)sc1S(=O)(=O)Cc1ccc(Cl)cc1F`, the EC50 in data set [1] stood at 4140 nM. Moreover, the %max in [2] was determined as 112%.
In the same order, the values of `O=C(Nc1ccn(S(=O)(=O)c2ccc(C(F)(F)F)cc2)c1)c1ccccn1` are 739 nM and 35.6%.
For the compound `Cc1nc(NC(=O)c2ccccn2)sc1S(=O)(=O)Cc1ccc(F)cc1F`, the EC50 in data set [1] is 547 nM. In addition, the %max in data set [2] is 93.5%.
With `O=C(Nc1ccn(S(=O)(=O)c2ccc(Cl)nc2)c1)c1ccccn1`, the EC50 in data set [1] came out at 440 nM. The %max in data set [2] was determined as 72.9%.
For the compound `Cc1cc(S(=O)(=O)n2ccc(NC(=O)c3ccccn3)c2)ccc1F`, in [1], the concentration giving a half-maximal response (EC50) was determined as 268 nM. In [2], the %max was found to be 98.9%.
Turning to `O=C(Nc1ccn(S(=O)(=O)Cc2cccc(F)c2)c1)c1ccccn1`, in [1], the EC50 stood at 572 nM. For the same compound, the %max in data set [2] was 98.6%.
For `O=C(Nc1ccn(S(=O)(=O)Cc2ccccc2F)c1)c1ccccn1`, in data set [1], the EC50 worked out at 251 nM. Also, in [2], the %max was 117%.
Consider `Cc1ccc(S(=O)(=O)n2cc(NC(=O)c3ccccn3)cn2)cc1C`, for which, in data set [1], the EC50 stood at 148 nM. The Fu in [3] turned out to be 0.005. In data set [2], the %max worked out at 92.9%.
The compound `Cc1cc(S(=O)(=O)n2ccc(NC(=O)c3ccccn3)c2)ccc1Cl` showed a half-life in data set [4] of 2.78 h. The Vd in data set [5] turned out to be 7.4 L/kg. Further, the concentration at 1 h in data set [9] came out at 7.4 ng/mL; in [11] it was 176 ng/g; in [12], 8.1 ng/g; in data set [13], 764 ng/mL; in data set [14], 731 ng/mL; in [17], 198 ng/mL. Further, the EC50 in data set [1] came out at 163 nM. For the same compound, the clearance in data set [6] is 86.8 mL/min/kg. Besides, in data set [3], the Fu came to 0.004. In [7], the mean residence time MRT is 1.41 h. Moreover, the Kp at 1 h in data set [10] and in [18] was 1 each time. The figures for the Ratio in [15] and in [16] were less than 0.01 and 0.26, respectively. Further, in [2], the %max came to 72.2%. Besides, the AUC in data set [8] was found to be 192 ng·h/mL.
Consider `O=C(Nc1cnn(S(=O)(=O)c2ccc(C(F)(F)F)cc2)c1)c1ccccn1`, for which the EC50 in data set [1] is 242 nM. Moreover, in data set [2], the %max is 35.3%.
